# Calls of active or inactive are those of the source. The calls are words filed in the database; no cut-off is given here.
# Experiments:
# Rattus norvegicus [1] = experiment: Antidiabetic activity in ZDF rat assessed as blood glucose level at 1 mg/kg, po QD for 40 days (reference value: 771+/-60 mg/dL); assay type: functional
# Rattus norvegicus [2] = experiment: Antidiabetic activity in ZDF rat assessed as blood glucose level at 100 mg/kg, po QD for 40 days (reference value: 771+/-60 mg/dL); assay type: functional
# Rattus norvegicus [3] = experiment: Antidiabetic activity in ZDF rat assessed as triglyceride level at 3 mg/kg, po QD for 40 days (reference value: 618+/-52 mg/dL); assay type: functional
# Rattus norvegicus [4] = experiment: Antidiabetic activity in ZDF rat assessed as triglyceride level at 10 mg/kg, po QD for 40 days (reference value: 618+/-52 mg/dL); assay type: functional
# Rattus norvegicus [5] = experiment: Antidiabetic activity in ZDF rat assessed as triglyceride level at 30 mg/kg, po QD for 40 days (reference value: 618+/-52 mg/dL); assay type: functional
# Rattus norvegicus [6] = experiment: Antidiabetic activity in ZDF rat assessed as body weight gain at 10 mg/kg, po QD for 40 days (reference value: 133+/-9 g); assay type: functional
# Procedure, shortened: (§1)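 Male ZDF rats, starting at about 6 weeks old, were dosed orally once daily for 40 days in 1.5% CMC/0.2% Tween 20 suspension, n = 8/group. Body weight was followed over the study. Gain was calculated per animal from day 0 to day 40 and compared with vehicle and pioglitazone (3 mg/kg) groups. Data are mean ± SEM.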
# Rattus norvegicus [7] = experiment: Antidiabetic activity in ZDF rat assessed as body weight gain at 30 mg/kg, po QD for 40 days (reference value: 133+/-9 g); assay type: functional; procedure, shortened: as §1
# Rattus norvegicus [8] = experiment: Antidiabetic activity in ZDF rat assessed as body weight gain at 100 mg/kg, po QD for 40 days (reference value: 133+/-9 g); assay type: functional; procedure, shortened: as §1
# Rattus norvegicus [9] = experiment: Antidiabetic activity in ZDF rat assessed as adiponectin level at 3 mg/kg, po QD for 40 days (reference value: 11.9+/-1.5 ug/ml); assay type: functional
# Rattus norvegicus [10] = experiment: Antidiabetic activity in ZDF rat assessed as adiponectin level at 0.1 mg/kg, po QD for 40 days (reference value: 11.9+/-1.5 ug/ml); assay type: functional
# [11] = target: T1, Peroxisome proliferator-activated receptor gamma (Homo sapiens, UniProt P37231); experiment: Partial agonist activity at human PPARgamma-LBD/Gal4 DNA binding domain by transactivation assay
# T1 sequence (P37231 whole entry): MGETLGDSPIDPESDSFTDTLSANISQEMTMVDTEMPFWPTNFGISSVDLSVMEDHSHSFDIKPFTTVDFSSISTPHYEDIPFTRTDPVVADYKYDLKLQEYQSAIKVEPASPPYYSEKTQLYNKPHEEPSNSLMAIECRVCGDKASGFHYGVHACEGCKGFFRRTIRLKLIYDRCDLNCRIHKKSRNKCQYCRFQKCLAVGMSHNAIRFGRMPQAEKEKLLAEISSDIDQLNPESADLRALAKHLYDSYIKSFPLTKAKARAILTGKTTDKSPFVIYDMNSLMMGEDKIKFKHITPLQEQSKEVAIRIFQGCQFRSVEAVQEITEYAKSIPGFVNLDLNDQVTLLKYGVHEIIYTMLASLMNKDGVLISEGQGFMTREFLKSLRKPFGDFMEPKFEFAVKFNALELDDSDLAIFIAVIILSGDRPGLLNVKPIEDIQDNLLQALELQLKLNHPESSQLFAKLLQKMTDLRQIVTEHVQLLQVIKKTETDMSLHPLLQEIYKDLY
# [12] = target: T2, Type-2 angiotensin II receptor (Homo sapiens, UniProt P50052); experiment: Binding affinity to human Angiotensin receptor 2
# T2 sequence (P50052 whole entry): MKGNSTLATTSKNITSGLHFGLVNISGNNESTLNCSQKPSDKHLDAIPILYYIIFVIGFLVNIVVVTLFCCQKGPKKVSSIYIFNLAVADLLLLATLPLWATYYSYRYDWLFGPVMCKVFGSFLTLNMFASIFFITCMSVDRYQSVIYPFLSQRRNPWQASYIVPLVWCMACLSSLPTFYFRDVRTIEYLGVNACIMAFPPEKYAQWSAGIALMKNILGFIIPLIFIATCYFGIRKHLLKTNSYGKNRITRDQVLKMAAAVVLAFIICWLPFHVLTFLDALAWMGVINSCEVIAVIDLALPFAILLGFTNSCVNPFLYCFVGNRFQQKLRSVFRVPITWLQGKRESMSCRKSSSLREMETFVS
# [13] = target: T3, Peroxisome proliferator-activated receptor alpha (Homo sapiens) (UniProt Q07869); experiment: Transactivation of human PPARalpha
# T3 sequence (whole entry): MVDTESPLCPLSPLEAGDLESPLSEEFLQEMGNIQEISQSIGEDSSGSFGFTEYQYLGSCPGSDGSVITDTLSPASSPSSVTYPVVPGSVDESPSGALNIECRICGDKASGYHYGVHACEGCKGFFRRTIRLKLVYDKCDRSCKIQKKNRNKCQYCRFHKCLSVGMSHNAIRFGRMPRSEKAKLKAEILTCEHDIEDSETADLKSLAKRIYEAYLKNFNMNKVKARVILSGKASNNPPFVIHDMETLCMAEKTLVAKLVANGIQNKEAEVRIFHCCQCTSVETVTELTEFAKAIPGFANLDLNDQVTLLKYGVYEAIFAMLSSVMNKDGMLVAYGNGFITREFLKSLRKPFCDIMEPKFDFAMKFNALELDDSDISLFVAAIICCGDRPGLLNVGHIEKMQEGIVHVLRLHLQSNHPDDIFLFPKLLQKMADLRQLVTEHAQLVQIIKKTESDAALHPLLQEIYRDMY
# [14] = AUC in rat at 5 mg/kg, po; assay type: ADME, organism-based; set-up: dose 5 mg/kg, route oral; settings: plasma
# [15] = AUC in SHR rat at 1 mg/kg, po; assay type: ADME, organism-based; set-up: dose 1 mg/kg, route oral; settings: plasma
# Procedure, shortened: (§2)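 SHR received a single oral dose of 1, 3 or 10 mg/kg. Systemic exposure was determined as plasma Cmax and AUC.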
# [16] = AUC in SHR rat at 10 mg/kg, po; assay type: ADME, organism-based; set-up: dose 10 mg/kg, route oral; settings: plasma; procedure, shortened: as §2
# Rattus norvegicus [17] = experiment: Antihypertensive activity in SHR rat assessed as decrease in arterial blood pressure at 10 mg/kg, po QD for 7 days; assay type: functional, Artery
# [18] = Cmax in ZDF rat at 10 mg/kg, po; assay type: ADME, organism-based; set-up: dose 10 mg/kg, route oral; settings: in vivo
# Procedure, shortened: (§3)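 Male ZDF rats; satellite animals outside the efficacy groups were given oral doses of 3, 10 or 100 mg/kg. Plasma Cmax and AUC were calculated from these animals.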
# [19] = Cmax in ZDF rat at 100 mg/kg, po; assay type: ADME, organism-based; set-up: dose 100 mg/kg, route oral; settings: in vivo; procedure, shortened: as §3
# [20] = AUC in ZDF rat at 100 mg/kg, po; assay type: ADME, organism-based; set-up: dose 100 mg/kg, route oral; settings: plasma; procedure, shortened: as §3
# Rattus norvegicus [21] = experiment: Antihypertensive activity in SHR rat assessed as induction of reflex tachycardia at 10 mg/kg, po single dose measured 4 to 8 hrs post dosing
compound,measurement,setting,value
CCc1nc2c(C)cc(CC(C)C)nc2n1[C@H]1CCc2cc(-c3ccccc3-c3nnn[nH]3)ccc21,Activity,Rattus norvegicus [1],612 mg/dL
same,Activity,Rattus norvegicus [2],116 mg/dL
same,Activity,Rattus norvegicus [3],734 mg/dL
same,Activity,Rattus norvegicus [4],393 mg/dL
same,Activity,Rattus norvegicus [5],288 mg/dL
same,Activity,Rattus norvegicus [6],200 g
same,Activity,Rattus norvegicus [7],202 g
same,Activity,Rattus norvegicus [8],202 g
same,Activity,Rattus norvegicus [9],11.4 µg/mL
same,Activity,Rattus norvegicus [10],9.9 µg/mL
same,EC50,[11],212 nM
same,Ki,[12],> 10000 nM
same,Activity,[13],inactive
same,AUC,[14],4.95 µg·h/mL
same,AUC,[15],0.32 µg·h/mL
same,AUC,[16],6.83 µg·h/mL
same,Activity,Rattus norvegicus [17],>60 mmHg
same,Cmax,[18],2.73 µg/mL
same,Cmax,[19],177 µg/mL
same,AUC,[20],2600 µg·h/mL
same,Activity,Rattus norvegicus [21],Active
